Source: publication PMC7869845 (ACS catalysis, 2020)

Legend:
[1] = system: TamI-RhFRED fusion protein; conditions: first oxidation of 1, second oxidation of 3, final oxidation of 4; cited from earlier work
TamI F92A [2] = test: Spectrophotometric substrate binding assay, TamI F92A; set-up: species or system Streptomyces sp. 307-9
Method in brief: (§1)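 Active P450 was quantified by CO-difference spectra (ε450-490 = 91 mM−1cm−1). Enzyme at 1 μM final in storage buffer was titrated aerobically at room temperature with tirandamycin C from DMSO stocks until saturated. Difference spectra were recorded at 365–429 nm, and peak-minus-trough ΔA was plotted against concentration. Kd came from quadratic tight-binding or hyperbolic fits, averaged over triplicate titrations.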

TamI F92A [3] = test: End-point assay, TamI F92A; format: biochemical, Streptomyces sp. 307-9
Method in brief: (§2)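 Site-directed mutants expressed in E. coli BL21(DE3). Reactions in phosphate buffer (50 mM NaH2PO4, pH 7.4, EDTA, dithioerythritol, 10% glycerol) held 500 μM tirandamycin substrate, 2 μM TamI, spinach ferredoxin, 2 μM ferredoxin-NADP+ reductase, and G6P/G6PDH NADPH regeneration. Incubated 3 h at 30 °C, extracted with CHCl3, then C18 reverse-phase HPLC with UV at 354 nm. Run in triplicate.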

TamI L101V/H102S = test: End-point assay, TamI L101V/H102S; format: biochemical, Streptomyces sp. 307-9; conditions: no change in product profile
Method in brief: as §2

TamI L399A/I400A [4] = test: End-point assay, TamI L399A/I400A; format: biochemical, Streptomyces sp. 307-9
Method in brief: as §2

[5] = system: TamI S397A, T398A, V185A, P43A/V44A variants; format: biochemical, Streptomyces sp. 307-9; conditions: end-point assay, TirC to TirE conversion
[6] = system: TamI double mutant (alanine substitutions at Leu295 and Thr299); test: End-point assay, TamI Leu295/Thr299 alanine double mutant; format: biochemical, Streptomyces sp. 307-9
Method in brief: as §2

TamI L399A/I400A [7] = test: Spectrophotometric substrate binding assay, TamI L399A/I400A; set-up: species or system Streptomyces sp. 307-9
Method in brief: as §1

In the case of `CC1=CC(=O)[C@H]2O[C@]1(C)O[C@H]([C@H](C)/C=C(C)/C=C/C(O)=C1/C(=O)CNC1=O)[C@H]2C` [compound 3, tirandamycin D], the kcat [1] is listed as 1.4 s⁻¹.

In the case of `CC1=CC[C@H]2O[C@]1(C)O[C@H]([C@H](C)/C=C(C)/C=C/C(O)=C1/C(=O)CNC1=O)[C@H]2C` [compound 1, tirandamycin C], the “spectral shift on substrate addition” value (TamI F92A [2]) is given as “no shift”, the kcat [1] is given as 0.675 s⁻¹ and the catalytic activity (TamI F92A [3]) is given as “complete loss of catalytic activity”. For the same compound, the “TirC to TirE conversion” value (TamI L101V/H102S) was “significant decrease”, the catalytic activity (TamI L399A/I400A [4]) was “significantly reduced activity” and the “product profile or abundance compared to wild type TamI” value [5] was “no evident changes in product profile or abundance”. For the same compound, the “ability to convert substrate to 2” value [6] was “wild type activity” and the “spectral shift on substrate addition” value (TamI L399A/I400A [7]) was “no shift”.

For `CC(/C=C/C(O)=C1/C(=O)CNC1=O)=C\[C@@H](C)[C@H]1O[C@@]2(C)O[C@H](C(=O)[C@H]3O[C@]32C)[C@@H]1C` [compound 4, tirandamycin A], the kcat [1] is listed as 0.00183 s⁻¹.
